Test results from ChEMBL document CHEMBL3875158, “Synthesis and biological evaluation of 4-(2-(dimethylamino)ethoxy)benzohydrazide derivatives as inhibitors of Entamoeba histolyica” (Eur J Med Chem, 2016).

Legend:
[1] = test system: Entamoeba histolytica; experiment: Antiamoebic activity against Entamoeba histolytica HM-1:IMSS trophozoites incubated for 10 mins under nitrogen gassed condition measured after 72 hrs by eosin staining based micro dilution method; format: functional
Procedure, shortened: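 Microdilution in 96-well plates with trophozoites in Diamond TYIS-33 medium at 10^5 cells per mL. Compounds dissolved in ethanol (level non-inhibitory to amoebae), stock 1 mg/mL, tested in triplicate. Plate sealed, gassed with nitrogen 10 min, incubated 37 °C for 72 h. Then medium removed, washed with 0.9% NaCl, methanol-fixed and stained with 0.5% aqueous eosin for 15 min, OD read at 490 nm. IC50 from non-linear regression of % inhibition versus control. At least two independent experiments.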

[2] = Cytotoxicity against human A549 cells assessed as reduction in cell viability after 48 hrs by MTT assay; format: toxicity, cell-based
Procedure, shortened: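 Cells seeded at 8000/well in Ham's F-12 with 10% FBS and grown to 80–90% confluence. Medium then replaced with drug-containing medium with 1% FBS; drug range […], each concentration in triplicate, medium-only negative controls. Stocks made in ethanol, diluted in medium. Incubated at 37 °C, 5% CO2 for 48 h. MTT (5 mg/ml) added for 4 h, formazan dissolved in DMSO, absorbance read at 560 nm with 670 nm reference. Viability relative to controls; IC50 from concentration–viability plot.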

Compound	IC50 [1] [µM]	IC50 at 48 h [2] [µM]
CCc1ccc(/C=N/NC(=O)c2ccc(OCCN(C)C)cc2)cc1	5.65	–
COc1cc(/C=N/NC(=O)c2ccc(OCCN(C)C)cc2)ccc1O	2.41	–
Cc1ccsc1/C=N/NC(=O)c1ccc(OCCN(C)C)cc1	4.98	–
CC(C)Oc1ccc(/C=N/NC(=O)c2ccc(OCCN(C)C)cc2)cc1	7.65	–
CC(C)c1ccc(/C=N/NC(=O)c2ccc(OCCN(C)C)cc2)cc1	3.45	–
COc1cc(/C=N/NC(=O)c2ccc(OCCN(C)C)cc2)ccc1OC(C)C	4.13	–
CN(C)CCOc1ccc(C(=O)N/N=C/c2ccc(Cl)c(Cl)c2)cc1	2.81	–
COc1ccc(/C=N/NC(=O)c2ccc(OCCN(C)C)cc2)cc1OC	2.69	–
CN(C)CCOc1ccc(C(=O)N/N=C/c2cccc([N+](=O)[O-])c2)cc1	2.8	–
CN(C)CCOc1ccc(C(=O)N/N=C/c2ccc(O)c(O)c2)cc1	6.4	–
CCOc1ccc(/C=N/NC(=O)c2ccc(OCCN(C)C)cc2)cc1	3.77	–
COc1c(O)ccc(/C=N/NC(=O)c2ccc(OCCN(C)C)cc2)c1Br	3.61	–

The remaining compounds from weak to strong by IC50 [1], led by results:

IC50 [1] [µM]	Compound	IC50 at 48 h [2] [µM]
2.4	CN(C)CCOc1ccc(C(=O)N/N=C/c2ccc([N+](=O)[O-])cc2)cc1	–
2.37	CN(C)CCOc1ccc(C(=O)N/N=C/c2ccccn2)cc1	–
2.21	CN(C)CCOc1ccc(C(=O)N/N=C/c2ccc(O)cc2)cc1	–
1.89	CN(C)CCOc1ccc(C(=O)N/N=C/c2ccc(N(C)C)cc2)cc1	481
1.89	Cc1ncc([N+](=O)[O-])n1CCO [METRONIDAZOLE]	> 100
1.89	Cc1cc(C)c(/C=N/NC(=O)c2ccc(OCCN(C)C)cc2)c(C)c1	81.7
1.86	Cc1ccc(/C=N/NC(=O)c2ccc(OCCN(C)C)cc2)cc1	475
1.81	COc1ccc(OC)c(/C=N/NC(=O)c2ccc(OCCN(C)C)cc2)c1	110
1.76	CN(C)CCOc1ccc(C(=O)N/N=C/c2ccccc2O)cc1	404
1.53	COc1ccc(/C=N/NC(=O)c2ccc(OCCN(C)C)cc2)cc1	126
1.43	CN(C)CCOc1ccc(C(=O)N/N=C/c2ccccc2)cc1	268
1.17	CN(C)CCOc1ccc(C(=O)N/N=C/c2cc(Br)c(O)c(Br)c2)cc1	281
1.14	CCOC(OCC)c1ccc(/C=N/NC(=O)c2ccc(OCCN(C)C)cc2)cc1	172
1.06	CN(C)CCOc1ccc(C(=O)N/N=C/c2ccc3c(c2)OCO3)cc1	548
1.01	CN(C)CCOc1ccc(C(=O)N/N=C/c2cccc(Cl)c2)cc1	140
0.79	CN(C)CCOc1ccc(C(=O)N/N=C/c2ccc(Cl)cc2)cc1	69.4
0.79	COc1cc(/C=N/NC(=O)c2ccc(OCCN(C)C)cc2)ccc1OC(C)=O	186
0.23	CN(C)CCOc1ccc(C(=O)N/N=C/c2ccccc2Cl)cc1	134
